The record followed here is ChEMBL document CHEMBL1123812, “Pyrroloisoquinoline antidepressants. 2. In-depth exploration of structure-activity relationships” (J Med Chem, 1987).

In general, inhibition refers to the percentage by which the read-out fell short of the control. A lower inhibition goes with little suppression. What is called Ki is the equilibrium dissociation constant of an inhibitor or competing ligand from its target. Read a high Ki as a looser hold on the target. In general, ED50 refers to the dose at which the effect has come halfway, by size or by number of responders. As a reminder, the Inhibition is how much of the control response was suppressed.

Active and inactive are the calls of the source.

The species named for test [1] is Rattus norvegicus. In words: Inhibition of GABA uptake at 1 uM concentration. It counts as functional.
The target in test [2] is D(1A) dopamine receptor (Rattus norvegicus) (UniProt P18901). In words: Binding affinity towards Dopamine receptor D1 at 1.0 uM concentration. Put shortly:
(§1)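 Rat brain crude synaptic membranes in 20 mM NaHEPES pH 7.5. Ligands: α1 cortex […] 0.4 nM, nonspecific with (-)-NE 100 μM, 30 min at 25 °C. […] D2 striatum [3H]spiperone 0.05 nM with (+)-butaclamol 1 μM, 45 min at 37 °C. S1 cortex [3H]5-HT 1 nM plus glutathione and MgCl2, with 5-HT 10 μM, 20 min at 37 °C. […] Samples filtered on GF/B and counted.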

The target in test [3] is D(2) dopamine receptor (Rattus norvegicus) (UniProt P61169). The test is described as follows: Binding affinity towards dopamine receptor D2 at 1.0 uM concentration. Put shortly:
as §1

The target of test [4] is Serotonin 1 (5-HT1) receptor (Rattus norvegicus, UniProt P28564+P30940+P19327+P28565). In words: Binding affinity towards serotonin S1 receptor. It counts as protein assay. Put shortly: as §1
Test [5] addresses Serotonin 2 (5-HT2) receptor (Rattus norvegicus) (UniProt P30994+P08909+P14842). In words: Binding affinity towards 5-hydroxytryptamine 2 receptor at 1.0 uM concentration. It counts as protein assay. Put shortly:
as §1

For test [6], the species on record is Mus musculus. In words: Gross behavioral effects ascertained in mice; S indicates significant stimulant properties. It counts as functional, organism-based. Put shortly:
(§2)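 Male Swiss Webster mice, 18–24 g, three per dose, given ip doses of 1, 3, 10, 30, 100 and 300 mg/kg. Observed for gross behavior and held for 4 days. Scored as weak (W), stimulant (S), depressant (D) or convulsant (C).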

The target of test [7] is Sodium-dependent dopamine transporter (Rattus norvegicus, UniProt P23977). In words: Inhibition of the uptake of tritiated dopamine (DA) in rat synaptosomes. It counts as subcellular, Brain.
The species entered for test [8] is Mus musculus. The test is described as follows: Antagonism of tetrabenazine (TBZ)-induced depression in mice measured for ptosis. It counts as functional. The settings on record: Mus musculus; read-out: ED50. Put shortly: (§3)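 Nonfasted male Swiss Webster mice, 18–24 g, ten per dose level and in saline controls. Test compound given ip 30 min before tetrabenazine 32 mg/kg ip; dose expressed as free base. Motor activity and ptosis scored. Control response ≤90% corrected by Abbott's formula.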

Test [9] is filed under the species Mus musculus. In words: Antagonism of tetrabenazine (TBZ)-induced depression measured in mice by motor activity. The settings on record: Mus musculus; read-out: ED50. It counts as functional. Put shortly:
as §3

The target in test [10] is T1, Adrenergic receptor alpha-2 (Rattus norvegicus, UniProt P22086+P19328+P22909).
T1 sequence (P22086 whole entry): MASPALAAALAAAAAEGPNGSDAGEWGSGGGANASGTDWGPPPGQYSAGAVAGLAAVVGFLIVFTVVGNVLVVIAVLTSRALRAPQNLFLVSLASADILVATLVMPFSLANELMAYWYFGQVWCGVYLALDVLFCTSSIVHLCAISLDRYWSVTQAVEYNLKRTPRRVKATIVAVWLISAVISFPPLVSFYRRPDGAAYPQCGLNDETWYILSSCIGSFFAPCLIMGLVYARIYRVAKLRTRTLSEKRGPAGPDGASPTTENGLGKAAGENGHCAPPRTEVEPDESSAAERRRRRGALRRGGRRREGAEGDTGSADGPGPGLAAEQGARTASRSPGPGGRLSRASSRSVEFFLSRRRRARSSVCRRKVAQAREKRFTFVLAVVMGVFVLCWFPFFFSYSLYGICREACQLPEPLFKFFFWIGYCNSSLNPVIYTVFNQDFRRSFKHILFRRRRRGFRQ
T1 sequence (P19328 whole entry): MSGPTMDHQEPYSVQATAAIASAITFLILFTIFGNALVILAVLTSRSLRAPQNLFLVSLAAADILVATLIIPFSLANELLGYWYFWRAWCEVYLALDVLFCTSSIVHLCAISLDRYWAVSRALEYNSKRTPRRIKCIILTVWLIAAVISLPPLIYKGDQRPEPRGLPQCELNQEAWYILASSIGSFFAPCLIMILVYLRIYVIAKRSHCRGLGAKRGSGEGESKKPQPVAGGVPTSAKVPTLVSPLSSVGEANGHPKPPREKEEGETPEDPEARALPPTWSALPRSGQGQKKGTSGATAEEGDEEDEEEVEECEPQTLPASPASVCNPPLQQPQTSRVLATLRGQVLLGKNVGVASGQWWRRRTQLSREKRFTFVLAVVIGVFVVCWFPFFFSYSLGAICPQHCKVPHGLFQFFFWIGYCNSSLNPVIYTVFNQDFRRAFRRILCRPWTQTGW
T1 sequence (P22909 whole entry): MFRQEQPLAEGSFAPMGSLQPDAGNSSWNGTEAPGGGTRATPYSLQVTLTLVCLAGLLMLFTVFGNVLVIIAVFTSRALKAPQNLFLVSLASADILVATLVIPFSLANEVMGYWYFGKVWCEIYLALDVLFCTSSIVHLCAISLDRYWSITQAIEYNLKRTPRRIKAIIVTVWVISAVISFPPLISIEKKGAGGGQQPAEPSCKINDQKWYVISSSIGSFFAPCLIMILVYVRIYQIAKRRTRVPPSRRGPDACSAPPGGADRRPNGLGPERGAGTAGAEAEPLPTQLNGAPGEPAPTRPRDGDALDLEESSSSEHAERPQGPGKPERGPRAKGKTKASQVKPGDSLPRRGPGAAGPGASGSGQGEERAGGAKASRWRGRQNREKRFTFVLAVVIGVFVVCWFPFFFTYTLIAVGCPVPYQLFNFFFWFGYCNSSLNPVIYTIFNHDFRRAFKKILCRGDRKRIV
In words: Binding affinity towards alpha-2 adrenergic receptor. It counts as protein assay.

The target in test [11] is Adrenergic receptor alpha-1 (Rattus norvegicus) (UniProt P15823+P23944+P43140). The test is described as follows: Binding affinity towards alpha-1 adrenergic receptor at 1.0 uM concentration. It counts as protein assay. Put shortly:
as §1

The target of test [12] is Norepinephrine transporter (Rattus norvegicus, UniProt Q9WTR4). In words: Inhibition of uptake of tritiated norepinephrine (NE) in rat synaptosomes. It counts as subcellular, Brain.
Test [13] addresses Muscarinic acetylcholine receptor (Rattus norvegicus) (UniProt P08482+P08483+P08485+P08911+P10980). In words: Binding affinity towards Muscarinic acetylcholine receptor at 1.0 uM concentration. It counts as protein assay.
The species entered for test [14] is Mus musculus. In words: Gross behavioral effects ascertained in mice; W indicates weak stimulant or depressant activity of little significance. It counts as functional, organism-based. Put shortly: as §2
Test [15] has as its system Mus musculus. The test is described as follows: (§4) Ability to antagonise intraperitoneal dose; inactive (<10% antagonism) at 30 mgjkg is represented as I-30. It counts as functional, organism-based. Put shortly: (§5)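 Swiss Webster male albino mice, nonfasted, 18–24 g, 10 per dose and in saline control. Compound given ip 30 min before TBZ 32 mg/kg ip. Motor activity and ptosis scored. Response corrected by Abbott's formula when control response was 90% or less. Doses expressed as free base.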

For test [16], the system named is Mus musculus. The description is as §4. It counts as functional, organism-based. Put shortly: as §5
This is another data set of the same source.

Test [17] is filed under the species Rattus norvegicus. In words: Ability to inhibit the uptake of tritiated dopamine (DA) 1 uM concentration. It counts as functional. Put shortly: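 Rat brain synaptosomal [3H]dopamine uptake: striatal P2 fraction, test compound at 1.00 μM. Preincubated at 37 °C, then 50–300 nM [3H]DA for 3 min. Blanks on ice. Filtration and scintillation counting; percent inhibition of control uptake.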

Test [18] deals with Norepinephrine transporter (Rattus norvegicus) (UniProt Q9WTR4). The test is described as follows: Ability to inhibit the uptake of [3H]norepinephrine (NE) 0.1 uM concentration at rat brain synaptosomes. It counts as functional, subcellular. Put shortly:
(§6)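 Male Wistar rat brain synaptosomes (P2 fraction): hypothalamus for NE, striatum for DA, cerebral cortex for 5-HT. Buffer is Tris- or HEPES-buffered salt medium with glucose, ascorbate and nialamide, pH 7.4 at 37 °C. Preincubated 10 min at 37 °C with compound. Uptake started with [3H]NE 100–300 nM, [3H]DA 50–300 nM or [3H]5-HT 100–200 nM, incubated 3 min (DA) or 6–10 min (NE, 5-HT). Blanks held on ice. Filtered, counted by scintillation.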

In test [19] the target is Sodium-dependent serotonin transporter (Rattus norvegicus) (UniProt P31652). In words: Ability to inhibit the uptake of [3H]- serotonin(5-HT) 0.1 uM concentration at rat brain synaptosomes. It counts as functional, subcellular. Put shortly:
as §6

Test [20] has as its target Serotonin 1 (5-HT1) receptor (Rattus norvegicus) (UniProt P28564+P30940+P19327+P28565). In words: Binding affinity towards serotonin S1 receptor at 1.0 uM. It counts as protein assay. Put shortly:
as §1

D(2) dopamine receptor (Rattus norvegicus), sequence (P61169 whole entry): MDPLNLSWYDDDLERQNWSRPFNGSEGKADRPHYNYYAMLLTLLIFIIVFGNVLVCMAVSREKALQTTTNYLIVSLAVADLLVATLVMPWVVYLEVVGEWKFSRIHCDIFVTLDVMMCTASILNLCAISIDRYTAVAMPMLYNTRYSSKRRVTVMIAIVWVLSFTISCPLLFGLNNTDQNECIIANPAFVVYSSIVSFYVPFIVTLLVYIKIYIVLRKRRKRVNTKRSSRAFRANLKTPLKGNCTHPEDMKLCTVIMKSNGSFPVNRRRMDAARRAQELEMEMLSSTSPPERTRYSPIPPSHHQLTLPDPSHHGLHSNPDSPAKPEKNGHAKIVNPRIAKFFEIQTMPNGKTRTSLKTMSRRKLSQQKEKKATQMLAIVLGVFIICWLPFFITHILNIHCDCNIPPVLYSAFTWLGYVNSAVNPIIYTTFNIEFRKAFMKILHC
Norepinephrine transporter (Rattus norvegicus), sequence (Q9WTR4 as listed by the source): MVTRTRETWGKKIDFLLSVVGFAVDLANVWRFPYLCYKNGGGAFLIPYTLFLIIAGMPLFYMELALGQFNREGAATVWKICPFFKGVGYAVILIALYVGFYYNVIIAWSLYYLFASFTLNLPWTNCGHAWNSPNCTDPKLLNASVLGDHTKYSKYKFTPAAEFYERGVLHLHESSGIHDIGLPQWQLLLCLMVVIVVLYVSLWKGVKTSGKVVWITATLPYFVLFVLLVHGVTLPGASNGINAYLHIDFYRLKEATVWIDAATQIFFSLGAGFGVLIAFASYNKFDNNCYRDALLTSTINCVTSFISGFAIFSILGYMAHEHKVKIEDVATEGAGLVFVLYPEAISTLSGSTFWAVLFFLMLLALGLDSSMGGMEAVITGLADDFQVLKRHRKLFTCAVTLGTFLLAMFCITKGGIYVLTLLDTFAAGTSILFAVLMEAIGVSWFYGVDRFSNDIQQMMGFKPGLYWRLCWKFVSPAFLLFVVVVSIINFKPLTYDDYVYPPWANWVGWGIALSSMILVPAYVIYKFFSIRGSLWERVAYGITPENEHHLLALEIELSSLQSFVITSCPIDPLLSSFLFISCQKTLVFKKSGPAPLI
Norepinephrine transporter, sequence (Q9WTR4 whole entry): as the sequence (Q9WTR4 as listed by the source) above
Sodium-dependent dopamine transporter, sequence (P23977 whole entry): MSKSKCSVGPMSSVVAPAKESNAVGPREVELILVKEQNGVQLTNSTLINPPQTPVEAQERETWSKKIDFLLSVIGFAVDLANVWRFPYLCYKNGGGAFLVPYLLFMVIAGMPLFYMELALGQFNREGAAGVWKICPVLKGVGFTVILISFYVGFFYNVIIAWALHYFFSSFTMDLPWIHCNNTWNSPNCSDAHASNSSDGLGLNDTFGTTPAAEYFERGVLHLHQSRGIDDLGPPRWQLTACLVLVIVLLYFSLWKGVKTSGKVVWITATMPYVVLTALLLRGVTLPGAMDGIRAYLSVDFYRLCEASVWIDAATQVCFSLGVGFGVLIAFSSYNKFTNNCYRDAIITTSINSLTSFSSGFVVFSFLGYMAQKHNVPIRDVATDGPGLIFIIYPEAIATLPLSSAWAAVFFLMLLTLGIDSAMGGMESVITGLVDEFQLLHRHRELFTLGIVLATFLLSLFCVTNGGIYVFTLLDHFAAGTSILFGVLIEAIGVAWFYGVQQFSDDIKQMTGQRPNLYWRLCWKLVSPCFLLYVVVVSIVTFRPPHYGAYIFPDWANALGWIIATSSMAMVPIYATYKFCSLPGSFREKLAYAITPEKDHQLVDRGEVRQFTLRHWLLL
Serotonin 2 (5-HT2) receptor (Rattus norvegicus), sequence (P08909 whole entry, looked up): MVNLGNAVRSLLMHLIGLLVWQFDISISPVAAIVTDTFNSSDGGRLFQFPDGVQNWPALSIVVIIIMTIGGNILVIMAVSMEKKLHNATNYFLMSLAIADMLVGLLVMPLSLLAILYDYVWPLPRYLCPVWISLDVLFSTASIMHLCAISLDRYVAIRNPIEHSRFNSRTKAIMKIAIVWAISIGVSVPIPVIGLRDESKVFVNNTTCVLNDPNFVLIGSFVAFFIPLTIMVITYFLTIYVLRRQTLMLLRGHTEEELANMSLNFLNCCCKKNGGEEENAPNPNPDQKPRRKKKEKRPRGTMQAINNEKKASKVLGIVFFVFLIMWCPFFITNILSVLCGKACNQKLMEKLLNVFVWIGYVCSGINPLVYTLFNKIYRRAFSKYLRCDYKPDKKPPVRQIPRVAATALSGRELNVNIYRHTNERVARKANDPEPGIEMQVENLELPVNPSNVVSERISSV
Serotonin 2 (5-HT2) receptor (Rattus norvegicus), sequence (P14842 whole entry, looked up): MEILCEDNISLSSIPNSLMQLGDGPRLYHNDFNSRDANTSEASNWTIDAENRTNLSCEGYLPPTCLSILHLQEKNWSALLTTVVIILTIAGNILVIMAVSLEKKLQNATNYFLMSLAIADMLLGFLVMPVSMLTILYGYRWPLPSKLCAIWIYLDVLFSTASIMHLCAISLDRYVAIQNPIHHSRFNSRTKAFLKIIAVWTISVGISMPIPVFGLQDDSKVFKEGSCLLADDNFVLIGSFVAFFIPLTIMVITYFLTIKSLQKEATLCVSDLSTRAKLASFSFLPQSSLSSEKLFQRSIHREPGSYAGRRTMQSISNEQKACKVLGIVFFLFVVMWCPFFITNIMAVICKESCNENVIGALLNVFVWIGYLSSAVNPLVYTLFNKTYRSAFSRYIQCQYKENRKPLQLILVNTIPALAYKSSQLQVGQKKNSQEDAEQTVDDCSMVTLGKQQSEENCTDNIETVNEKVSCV
Serotonin 2 (5-HT2) receptor (Rattus norvegicus), sequence (P30994 whole entry, looked up): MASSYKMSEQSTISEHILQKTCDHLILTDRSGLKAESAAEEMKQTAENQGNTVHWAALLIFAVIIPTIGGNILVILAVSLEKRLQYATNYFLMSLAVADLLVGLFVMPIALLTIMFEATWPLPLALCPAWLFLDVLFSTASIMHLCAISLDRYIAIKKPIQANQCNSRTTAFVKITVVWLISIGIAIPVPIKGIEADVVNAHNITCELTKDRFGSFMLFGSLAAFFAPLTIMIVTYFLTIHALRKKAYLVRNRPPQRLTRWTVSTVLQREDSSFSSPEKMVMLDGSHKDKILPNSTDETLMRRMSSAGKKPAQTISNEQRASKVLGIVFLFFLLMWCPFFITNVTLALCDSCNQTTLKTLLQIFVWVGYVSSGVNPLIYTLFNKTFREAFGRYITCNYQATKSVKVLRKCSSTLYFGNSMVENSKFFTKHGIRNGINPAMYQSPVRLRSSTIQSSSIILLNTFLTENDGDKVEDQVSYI
Sodium-dependent serotonin transporter (Rattus norvegicus), sequence (P31652 whole entry): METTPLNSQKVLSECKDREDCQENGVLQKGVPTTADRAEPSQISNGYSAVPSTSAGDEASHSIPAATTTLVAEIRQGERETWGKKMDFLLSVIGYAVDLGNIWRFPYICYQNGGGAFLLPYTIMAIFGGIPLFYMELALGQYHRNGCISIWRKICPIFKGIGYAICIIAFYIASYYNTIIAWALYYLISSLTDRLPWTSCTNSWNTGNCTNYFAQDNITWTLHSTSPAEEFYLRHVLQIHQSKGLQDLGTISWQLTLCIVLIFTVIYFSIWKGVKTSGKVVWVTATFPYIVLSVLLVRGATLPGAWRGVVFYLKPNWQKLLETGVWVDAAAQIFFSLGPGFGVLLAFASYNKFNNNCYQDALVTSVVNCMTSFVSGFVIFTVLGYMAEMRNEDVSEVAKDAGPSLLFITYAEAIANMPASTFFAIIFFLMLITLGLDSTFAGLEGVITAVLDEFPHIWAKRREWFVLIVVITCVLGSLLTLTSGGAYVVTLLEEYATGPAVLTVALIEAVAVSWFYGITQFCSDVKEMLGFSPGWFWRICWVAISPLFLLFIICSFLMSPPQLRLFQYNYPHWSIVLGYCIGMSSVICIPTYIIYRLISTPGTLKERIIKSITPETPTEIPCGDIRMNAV
D(1A) dopamine receptor (Rattus norvegicus), sequence (P18901 whole entry): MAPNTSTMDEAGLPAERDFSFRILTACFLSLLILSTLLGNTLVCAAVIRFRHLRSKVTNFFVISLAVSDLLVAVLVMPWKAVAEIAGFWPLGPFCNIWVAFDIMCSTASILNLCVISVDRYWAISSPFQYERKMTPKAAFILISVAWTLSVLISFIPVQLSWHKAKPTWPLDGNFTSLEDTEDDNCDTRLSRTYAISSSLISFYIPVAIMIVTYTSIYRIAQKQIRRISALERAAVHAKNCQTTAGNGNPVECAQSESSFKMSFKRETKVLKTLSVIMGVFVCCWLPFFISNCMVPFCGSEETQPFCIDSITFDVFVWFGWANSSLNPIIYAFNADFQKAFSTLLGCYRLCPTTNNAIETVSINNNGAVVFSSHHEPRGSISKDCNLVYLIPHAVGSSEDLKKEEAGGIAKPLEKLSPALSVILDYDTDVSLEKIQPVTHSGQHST

Regarding `CSc1ccc([C@@H]2CN3CCC[C@@H]3c3ccccc32)cc1` (stereo in doubt; 48b), the inhibition worked out at 10% in the test listed under Rattus norvegicus [1], 24% in test [2] and 4% in [3].
As for `Clc1ccc([C@@H]2CN3CCC[C@@H]3c3ccccc32)cc1Cl`, the inhibitory constant (Ki) was 465 nM in test [4], 0.99 nM in test [7], 990 nM in test [10] and 0.68 nM in [12]. For the same molecule, the inhibition in [5] came to 24%; in test [3], 37%; in test [11], 33%; in test [13] it was 9%. Also, the behavior result in the test filed under Mus musculus [6] was “Stimulant”. Also, the ED50 in the test filed under Mus musculus [8] came to 0.14 mg/kg; in the test filed under Mus musculus [9], 0.39 mg/kg.
As to `C[C@@]12CCCN1CCc1ccccc12`, the behavior result in the test filed under Mus musculus [14] was “Weak”. Further, the ED50 entry with Mus musculus [15] and with Mus musculus [16] was “inactive” throughout. In addition, the Inhibition in the test listed under Rattus norvegicus [17] is reported as 15%. Also, the inhibition in test [18] was found to be 6%; in test [19] it was 2%.
As for `CN(C)CCCN1c2ccccc2CCc2ccccc21` [IMIPRAMINE], in the test filed under Mus musculus [8], the 50% effective dose (ED50) stood at 0.78 mg/kg. For the same molecule, the figures for the inhibition in test [3] and in [20] were 63% and 15%, respectively. The molecule further displayed a Ki in test [10] of 4900 nM.
